Each block holds one compound with its values, some of them ahead of it.
What was measured:
[1] = Inhibition of HDAC in human HeLa nuclear extract using Fluor de Lys as substrate after 15 mins by fluorescence assay
in vivo [2] = conditions: Sprague-Dawley, rat, po, 20 mg/kg
in vivo [3] = conditions: Sprague-Dawley, rat, iv, 2 mg/kg
PC-3 = assay: Anti-proliferative activity against human PC3 cells after 48 hrs by MTT assay; assay type: functional, cell-based; conditions: PC-3, 48 h
Histone deacetylase 1 = Histone deacetylase 1 (Homo sapiens, UniProt Q13547); assay: Inhibition of HDAC1 (unknown origin)
MDA-MB-231 = assay: Anti-proliferative activity against human MDA-MB-231 cells after 48 hrs by MTT assay; assay type: functional, cell-based; conditions: MDA-MB-231, 48 h
[4] = target: T1, Protein deacetylase HDAC6 (Homo sapiens, UniProt Q9UBN7); assay: Inhibition of HDAC6 (unknown origin)
T1 sequence (Q9UBN7 whole entry): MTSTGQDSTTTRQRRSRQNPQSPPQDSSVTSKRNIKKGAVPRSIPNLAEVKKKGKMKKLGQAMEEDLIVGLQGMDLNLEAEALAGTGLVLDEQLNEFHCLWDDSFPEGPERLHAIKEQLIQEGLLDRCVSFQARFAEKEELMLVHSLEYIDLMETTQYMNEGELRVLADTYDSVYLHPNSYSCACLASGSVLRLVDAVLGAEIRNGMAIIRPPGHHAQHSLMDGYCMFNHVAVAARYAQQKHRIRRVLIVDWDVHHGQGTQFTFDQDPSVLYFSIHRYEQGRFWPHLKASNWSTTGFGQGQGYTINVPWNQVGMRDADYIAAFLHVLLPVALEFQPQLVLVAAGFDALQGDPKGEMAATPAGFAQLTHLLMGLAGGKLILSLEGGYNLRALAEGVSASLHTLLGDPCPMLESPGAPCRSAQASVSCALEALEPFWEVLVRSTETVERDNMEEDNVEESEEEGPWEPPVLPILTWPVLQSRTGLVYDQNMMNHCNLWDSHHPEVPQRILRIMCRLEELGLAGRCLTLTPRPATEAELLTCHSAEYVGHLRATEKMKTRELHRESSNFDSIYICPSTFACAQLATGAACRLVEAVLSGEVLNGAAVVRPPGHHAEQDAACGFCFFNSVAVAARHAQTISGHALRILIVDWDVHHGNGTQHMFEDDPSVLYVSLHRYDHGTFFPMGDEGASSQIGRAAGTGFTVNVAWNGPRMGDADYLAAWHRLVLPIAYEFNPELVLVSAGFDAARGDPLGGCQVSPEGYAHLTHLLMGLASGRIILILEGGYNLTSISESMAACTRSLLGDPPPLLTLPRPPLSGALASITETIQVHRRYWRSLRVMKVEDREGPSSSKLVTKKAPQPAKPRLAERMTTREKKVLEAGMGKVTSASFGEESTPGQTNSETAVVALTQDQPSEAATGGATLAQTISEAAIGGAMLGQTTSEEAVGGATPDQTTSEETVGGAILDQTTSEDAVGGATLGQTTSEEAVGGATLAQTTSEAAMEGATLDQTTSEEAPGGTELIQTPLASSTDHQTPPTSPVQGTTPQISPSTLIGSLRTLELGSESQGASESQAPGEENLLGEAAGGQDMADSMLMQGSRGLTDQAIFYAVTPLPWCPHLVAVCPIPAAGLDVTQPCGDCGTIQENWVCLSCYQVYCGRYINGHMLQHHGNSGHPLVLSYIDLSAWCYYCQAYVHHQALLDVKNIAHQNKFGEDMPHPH

A549 [5] = assay: Anti-proliferative activity against human A549 cells after 48 hrs by MTT assay; assay type: functional, cell-based; conditions: A549, 48 h
Histone deacetylase 8 = target: T2, Histone deacetylase 8 (Homo sapiens, UniProt Q9BY41); assay: Inhibition of HDAC8 (unknown origin)
T2 sequence (Q9BY41 whole entry): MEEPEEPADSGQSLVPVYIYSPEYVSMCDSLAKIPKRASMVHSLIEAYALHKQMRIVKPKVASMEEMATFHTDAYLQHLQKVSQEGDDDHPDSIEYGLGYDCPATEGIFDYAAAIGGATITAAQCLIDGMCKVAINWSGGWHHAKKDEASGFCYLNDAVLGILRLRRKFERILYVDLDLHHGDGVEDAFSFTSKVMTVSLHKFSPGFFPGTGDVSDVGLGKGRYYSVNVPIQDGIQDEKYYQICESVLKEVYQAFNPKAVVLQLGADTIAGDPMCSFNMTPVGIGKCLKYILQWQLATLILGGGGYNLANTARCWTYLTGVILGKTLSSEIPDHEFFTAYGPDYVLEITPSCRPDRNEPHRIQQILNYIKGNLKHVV

[6] = target: Voltage-gated inwardly rectifying potassium channel KCNH2 (Homo sapiens, UniProt Q12809); assay: Inhibition of recombinant human ERG expressed in HEK293 cells at -80 mV holding potential measured for 9 mins by Qpatch clamp method; assay type: cell-based
MRC5 = assay: Anti-proliferative activity against human MRC5 cells after 48 hrs by MTT assay; assay type: ADME, cell-based; conditions: MRC5, 48 h
K562 = assay: Anti-proliferative activity against human K562 cells after 48 hrs by MTT assay; assay type: functional, cell-based; conditions: K562, 48 h
HCT-116 = assay: Anti-proliferative activity against human HCT116 cells after 48 hrs by MTT assay; assay type: functional, cell-based; conditions: HCT-116, 48 h
[7] = Terminal half life in Sprague-Dawley rat at 2 mg/kg, iv by HPLC method; assay type: ADME, organism-based; conditions: in vivo, read-out: beta t1/2 (converted)
How it was run: (§1)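 Female Sprague-Dawley rats were dosed with the compound at 2 mg/kg iv (for clearance and terminal half-life) or 20 mg/kg orally (for Cmax, Tmax and oral bioavailability). Blood was collected at various time points up to 24 h, and plasma was analyzed by HPLC coupled to triple quadrupole mass spectrometry.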

A549 [8] = assay: Antitumor activity against human A549 cells xenografted in mouse assessed as tumor growth inhibition at 40 mg/kg, ip administered once every other day for 21 days relative to control; assay type: functional; conditions: 504 h, read-out: TGI
How it was run: (§2)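 Mice bearing non-small cell lung cancer A549 xenografts were given the compound ip at 20 or 40 mg/kg once every other day for a 21-day efficacy study.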

[9] = Oral bioavailability in Sprague-Dawley rat at 20 mg/kg by HPLC method; assay type: ADME, organism-based; conditions: in vivo; how it was run: as §1
[10] = Cmax in Sprague-Dawley rat at 20 mg/kg, po by HPLC method; assay type: ADME, organism-based; parameters: dose 20 mg/kg, route oral; conditions: in vivo; how it was run: as §1
Mus musculus = assay: Toxicity in mouse xenografted with human A549 cells at 20 to 40 mg/kg, ip administered once every other day for 21 days; assay type: organism-based; conditions: in vivo, 504 h; how it was run: as §2
A549 [11] = assay: Antitumor activity against human A549 cells xenografted in mouse assessed as tumor growth inhibition at 20 mg/kg, ip administered once every other day for 21 days relative to control; assay type: functional; conditions: 504 h, read-out: TGI; how it was run: as §2
[12] = Tmax in Sprague-Dawley rat at 20 mg/kg, po by HPLC method; assay type: ADME, organism-based; conditions: in vivo; how it was run: as §1
[13] = Clearance in Sprague-Dawley rat at 2 mg/kg, iv by HPLC method; assay type: ADME, organism-based; conditions: in vivo; how it was run: as §1

Sequence of Voltage-gated inwardly rectifying potassium channel KCNH2 (Q12809 whole entry): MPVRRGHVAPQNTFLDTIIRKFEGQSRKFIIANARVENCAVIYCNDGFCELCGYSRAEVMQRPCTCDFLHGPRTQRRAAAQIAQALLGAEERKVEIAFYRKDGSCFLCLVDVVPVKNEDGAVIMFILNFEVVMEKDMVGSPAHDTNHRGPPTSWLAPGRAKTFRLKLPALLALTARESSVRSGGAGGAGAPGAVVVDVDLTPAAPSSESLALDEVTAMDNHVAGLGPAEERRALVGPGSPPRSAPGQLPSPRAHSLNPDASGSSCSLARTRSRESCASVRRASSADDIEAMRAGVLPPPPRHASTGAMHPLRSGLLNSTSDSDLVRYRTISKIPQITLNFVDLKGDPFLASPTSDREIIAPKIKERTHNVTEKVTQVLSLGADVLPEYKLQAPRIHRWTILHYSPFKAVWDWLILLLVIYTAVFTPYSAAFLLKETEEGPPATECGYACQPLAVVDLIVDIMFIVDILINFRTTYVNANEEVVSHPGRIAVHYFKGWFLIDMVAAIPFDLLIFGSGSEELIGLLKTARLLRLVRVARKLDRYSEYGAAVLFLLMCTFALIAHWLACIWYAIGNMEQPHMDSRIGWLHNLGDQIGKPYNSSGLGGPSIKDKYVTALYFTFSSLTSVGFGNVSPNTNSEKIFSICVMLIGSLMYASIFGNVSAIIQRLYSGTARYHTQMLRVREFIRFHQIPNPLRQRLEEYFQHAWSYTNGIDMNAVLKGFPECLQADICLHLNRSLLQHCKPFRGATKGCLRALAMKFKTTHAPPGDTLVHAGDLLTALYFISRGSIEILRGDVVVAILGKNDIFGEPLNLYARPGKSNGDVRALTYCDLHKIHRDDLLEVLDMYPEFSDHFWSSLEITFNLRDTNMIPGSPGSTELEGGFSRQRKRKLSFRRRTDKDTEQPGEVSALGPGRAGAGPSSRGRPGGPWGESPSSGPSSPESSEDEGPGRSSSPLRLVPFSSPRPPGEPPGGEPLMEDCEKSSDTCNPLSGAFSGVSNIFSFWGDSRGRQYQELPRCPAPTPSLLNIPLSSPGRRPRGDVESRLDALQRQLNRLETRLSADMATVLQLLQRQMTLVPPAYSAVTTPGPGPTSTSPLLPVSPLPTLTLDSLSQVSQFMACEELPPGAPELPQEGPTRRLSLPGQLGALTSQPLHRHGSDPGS
Sequence of Histone deacetylase 1 (Q13547 whole entry): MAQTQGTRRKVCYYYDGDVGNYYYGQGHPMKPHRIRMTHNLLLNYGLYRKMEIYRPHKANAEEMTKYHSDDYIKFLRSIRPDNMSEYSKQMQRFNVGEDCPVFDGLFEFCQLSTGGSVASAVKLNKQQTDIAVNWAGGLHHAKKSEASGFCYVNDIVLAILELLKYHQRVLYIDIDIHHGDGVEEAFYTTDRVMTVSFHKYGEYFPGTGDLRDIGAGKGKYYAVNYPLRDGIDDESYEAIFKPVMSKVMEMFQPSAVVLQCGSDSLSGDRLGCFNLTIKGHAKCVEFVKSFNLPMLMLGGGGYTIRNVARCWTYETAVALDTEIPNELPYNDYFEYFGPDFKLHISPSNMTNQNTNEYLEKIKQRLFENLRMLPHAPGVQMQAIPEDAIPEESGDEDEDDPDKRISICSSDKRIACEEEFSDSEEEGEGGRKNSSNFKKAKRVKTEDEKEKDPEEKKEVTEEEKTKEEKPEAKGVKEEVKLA

IC50 [1]: 22.9 nM
SMILES: O=C(CCCCCCNc1ncnc2ccc([N+](=O)[O-])cc12)NO

IC50 [1]: 13.1 nM
SMILES: COc1cc2ncnc(NCCCCCCC(=O)NO)c2cc1OC

bioavailability (in vivo [2]): 11%
half-life (in vivo [3]): 12 min
IC50 (PC-3): 2920 nM
SMILES: O=C(CCCCCCC(=O)Nc1ccccc1)NO [VORINOSTAT]

IC50 [1]: 55.2 nM
SMILES: Cc1cccc2c(NCCCCCCC(=O)NO)ncnc12

IC50 [1]: 152 nM
SMILES: COCCOc1cc2ncnc(NCCCCCCC(=O)NO)c2cc1OCCOC

IC50 [1]: 24.2 nM
SMILES: O=C(CCCCCCNc1ncnc2cc(Cl)ccc12)NO

IC50 [1]: 20.2 nM
SMILES: Cc1ccc2ncnc(NCCCCCCC(=O)NO)c2c1

IC50 (Histone deacetylase 1): 13 nM
IC50 (MDA-MB-231): 490 nM
IC50 [4]: 8 nM
IC50 (A549 [5]): 147 nM
IC50 (Histone deacetylase 8): 1460 nM
IC50 (PC-3): 1020 nM
IC50 [1]: 8.17 nM
IC50 (K562): 860 nM
IC50 (HCT-116): 3450 nM
SMILES: O=C(CCCCCCNc1ncnc2ccc(F)cc12)NO
IC50 [6]: > 30000 nM
IC50 (MRC5): 76500 nM

IC50 [1]: 41.2 nM
SMILES: O=C(CCCCCNc1ncnc2ccccc12)NO

IC50 [1]: 33.8 nM
SMILES: O=C(CCCCCCNc1ncnc2ccccc12)NO

IC50 [1]: 20.7 nM
SMILES: O=C(CCCCCCNc1ncnc2cc(F)ccc12)NO

IC50 [1]: 12.1 nM
SMILES: Nc1ccc2ncnc(NCCCCCCC(=O)NO)c2c1

IC50 [1]: > 2000 nM
SMILES: O=C(CCCCCCNC(=O)c1ccccc1)NO

IC50 [1]: 10.5 nM
SMILES: COc1cc2ncnc(NCCCCCC(=O)NO)c2cc1OC

IC50 (Histone deacetylase 1): 11 nM
half-life [7]: 172 min
IC50 (MDA-MB-231): 170 nM
IC50 [4]: 7 nM
IC50 (A549 [5]): 80 nM
IC50 (Histone deacetylase 8): 1970 nM
bioavailability [9]: 16.8%
IC50 (PC-3): 760 nM
Cmax [10]: 146 ng/mL
IC50 [1]: 3.08 nM
IC50 (K562): 1210 nM
IC50 (HCT-116): 2110 nM
Tmax [12]: 15 min
clearance [13]: 53 mL/min/kg
SMILES: O=C(CCCCCCNc1ncnc2ccc(Cl)cc12)NO
inhibition in vivo at 40 mg/kg (A549 [8]): 76.4%
IC50 [6]: > 30000 nM
IC50 (MRC5): 54900 nM
Activity (Mus musculus): Non-Toxic
inhibition in vivo at 20 mg/kg (A549 [11]): 53.1%

— ChEMBL document CHEMBL4043255, “Design, synthesis and biological evaluation of novel histone deacetylase inhibitors incorporating 4-aminoquinazolinyl systems as capping groups” (Bioorg Med Chem Lett, 2017)
